{"source": "paper PMC9306447", "about": "(Clinical Cancer Research, 2022)", "key": {"[1]": {"conditions": "daily dose; cited from earlier work"}, "[2]": {"test_system": "FAK", "conditions": "read-out: biochemical IC50; cited from earlier work"}, "[3]": {"test_system": "human plasma proteins", "experiment": "Fraction unbound in plasma by equilibrium dialysis", "assay_type": "in vitro ADME", "conditions": "patient plasma; median and range", "how_it_was_run": "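Patient plasma came from subjects dosed orally with the test compound for 10 days (750 mg/day fasted or 450 mg/day fed). Blood was sampled on day 9 and intraoperatively, centrifuged at 4°C, 1,500 g for 10 min, and the plasma stored at −80°C. Fraction unbound was measured by equilibrium dialysis; unbound concentration is total concentration (LC-MS/MS) times fraction unbound.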"}, "[4]": {"experiment": "Ceritinib concentrations in brain tumor and CSF and extent of CNS penetration", "assay_type": "in vivo, human", "conditions": "for Total drug tumor conc. EN / Unbound drug tumor conc. EN: enhancing tumor; for Total drug tumor conc. NE / Unbound drug tumor conc. NE: nonenhancing tumor"}, "[5]": {"experiment": "Steady-state plasma PK of total and unbound ceritinib", "assay_type": "in vivo, human", "conditions": "for Css,max / Tss,max: plasma"}, "[6]": {"test_system": "IGF1R", "conditions": "read-out: biochemical IC50; cited from earlier work"}, "[7]": {"experiment": "Clinical safety, adverse events graded by CTCAE", "assay_type": "in vivo, human", "conditions": "10 patients"}, "[8]": {"test_system": "ALK(+) NSCLC with brain metastases", "conditions": "across all four arms of ASCEND-7; cited from earlier work"}, "[9]": {"experiment": "Fraction unbound in brain tumor tissue by equilibrium dialysis", "assay_type": "in vitro ADME, human", "conditions": "for Fraction unbound EN: enhancing tumor tissue; for Fraction unbound NE: nonenhancing tumor tissue", "how_it_was_run": "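Patients with brain metastasis or recurrent glioblastoma took the test compound orally for 10 days: 750 mg/day fasted or 450 mg/day with food. Tumor was resected 2 to 4, 6 to 8 or 23 to 25 h after the 10th dose. Regions were gadolinium-enhancing or, for glioblastoma, also nonenhancing, defined by preoperative MRI and intraoperative neuronavigation. Fraction unbound was measured by equilibrium dialysis, with total drug by LC-MS/MS.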"}, "[10]": {"test_system": "ALK(+) NSCLC brain metastases", "conditions": "ASCEND-1, cited from earlier work"}, "[11]": {"conditions": "mean of patients, all time points"}, "[12]": {"conditions": "median of patients, all time points"}, "[13]": {"conditions": "individual patients 7, 9, 13, 6–8 h after 10th dose, 450 mg/day"}, "[14]": {"conditions": "individual patients 8, 14, 23–25 h after 10th dose, 450 mg/day"}, "[15]": {"conditions": "individual patients 5, 11, 2–4 h after 10th dose, 450 mg/day"}, "[16]": {"conditions": "total ceritinib, arithmetic mean of 10 patients (750 or 450 mg/day)"}, "[17]": {"conditions": "total ceritinib, geometric mean of 10 patients (750 or 450 mg/day)"}, "[18]": {"conditions": "unbound ceritinib, arithmetic mean of 10 patients (750 or 450 mg/day)"}, "[19]": {"conditions": "unbound ceritinib, geometric mean of 10 patients (750 or 450 mg/day)"}, "[20]": {"conditions": "individual patients 7, 9, 13 (resection 6–8 h)"}, "[21]": {"conditions": "individual patients 8, 14 (resection 23–25 h)"}, "[22]": {"conditions": "median (range given) of patients"}}, "note": "“And” between values parts separate entries of the source, which are not always exact repeats. Equal entries are not always repeated. Where two headings read alike, the source gives them in different places.", "data": [{"smiles": "Cc1cc(Nc2ncc(Cl)c(Nc3ccccc3S(=O)(=O)C(C)C)n2)c(OC(C)C)cc1C1CCNCC1", "note": "[ceritinib, 5-chloro-N2-(2-isopropoxy-5-methyl-4-(piperidin-4-yl)phenyl)-N4-(2-(isopropylsufonyl)phenyl)pyrimidine-2,4-diamine]", "values": [{"measurement": "maximally tolerated dose (MTD)", "setting": "[1]", "result": 750, "unit": "mg"}, {"measurement": "IC50", "setting": "[2]", "result": 30, "unit": "nM"}, {"measurement": "fraction unbound in human plasma", "setting": "[3]", "result": "1.4% and 0.6%–2.6%"}, {"measurement": "CSF concentration", "setting": "[4]; individual patient 14, 23–25 h after 10th dose, 450 mg/day", "result": 0.015, "unit": "µM"}, {"measurement": "CSF concentration", "setting": "[4]; individual patients 7, 13, 6–8 h after 10th dose, 450 mg/day", "result": "0.003 µM and 0.015 µM"}, {"measurement": "CSF concentration", "setting": "[4]; [11]", "result": 0.022, "unit": "µM"}, {"measurement": "CSF concentration", "setting": "[4]; [12]", "result": 0.012, "unit": "µM"}, {"measurement": "Total drug tumor conc. EN", "setting": "[4]; [13]", "result": "17.770 nmol/mg and 28.484 nmol/mg and 58.893 nmol/mg"}, {"measurement": "Unbound drug tumor conc. EN", "setting": "[4]; [13]", "result": "0.001 nmol/mg and 0.043 nmol/mg and 0.018 nmol/mg"}, {"measurement": "Total drug tumor conc. EN", "setting": "[4]; [14]", "result": "18.340 nmol/mg and 43.715 nmol/mg"}, {"measurement": "Unbound drug tumor conc. EN", "setting": "[4]; [14]", "result": "0.055 nmol/mg and 0.063 nmol/mg"}, {"measurement": "Total drug tumor conc. EN", "setting": "[4]; [11]", "result": 46.954, "unit": "nmol/mg"}, {"measurement": "Unbound drug tumor conc. EN", "setting": "[4]; [11]", "result": 0.117, "unit": "nmol/mg"}, {"measurement": "Total drug tumor conc. EN", "setting": "[4]; [12]", "result": 36.100, "unit": "nmol/mg"}, {"measurement": "Unbound drug tumor conc. EN", "setting": "[4]; [12]", "result": 0.048, "unit": "nmol/mg"}, {"measurement": "unbound concentration in enhancing tumor", "setting": "[4]; median", "result": 48, "unit": "nM"}, {"measurement": "unbound concentration in nonenhancing tumor", "setting": "[4]; median", "result": 6, "unit": "nM"}, {"measurement": "Total drug tumor conc. NE", "setting": "[4]; [15]", "result": "36.351 nmol/mg and 1.259 nmol/mg"}, {"measurement": "Unbound drug tumor conc. NE", "setting": "[4]; [15]", "result": "0.017 nmol/mg and BLQ"}, {"measurement": "Total drug tumor conc. NE", "setting": "[4]; [11]", "result": 9.674, "unit": "nmol/mg"}, {"measurement": "Unbound drug tumor conc. NE", "setting": "[4]; [11]", "result": 0.008, "unit": "nmol/mg"}, {"measurement": "Total drug tumor conc. NE", "setting": "[4]; [12]", "result": 2.771, "unit": "nmol/mg"}, {"measurement": "Unbound drug tumor conc. NE", "setting": "[4]; [12]", "result": 0.006, "unit": "nmol/mg"}, {"measurement": "Css,max", "setting": "[5]; [16]", "result": 1279, "unit": "nM"}, {"measurement": "Tss,max", "setting": "[5]; [16]", "result": 6.1, "unit": "h"}, {"measurement": "Css,max", "setting": "[5]; [17]", "result": 1230, "unit": "nM"}, {"measurement": "Tss,max", "setting": "[5]; [17]", "result": 5.9, "unit": "h"}, {"measurement": "CL/F", "setting": "[5]; [16]", "result": 42.5, "unit": "L/h"}, {"measurement": "fluctuation between steady-state peak and trough plasma concentrations", "setting": "[5]; total ceritinib, geometric mean", "result": 1.4, "unit": "fold"}, {"measurement": "CL/F", "setting": "[5]; total ceritinib, individual patients 1-3 (brain metastases), 750 mg/day fasted", "result": "29.8 L/h and 66.9 L/h and 54.6 L/h"}, {"measurement": "CL/F", "setting": "[5]; total ceritinib, individual patients 5-14 (glioblastoma), 450 mg/day with food", "result": "35.9 L/h and 39.8 L/h and 34.1 L/h and 34.7 L/h and 40.8 L/h and 37.8 L/h and 50.1 L/h"}, {"measurement": "Css,max", "setting": "[5]; [18]", "result": 19, "unit": "nM"}, {"measurement": "Tss,max", "setting": "[5]; [18]", "result": 9.3, "unit": "h"}, {"measurement": "Css,max", "setting": "[5]; [19]", "result": 15, "unit": "nM"}, {"measurement": "Tss,max", "setting": "[5]; [19]", "result": 7.0, "unit": "h"}, {"measurement": "IC50", "setting": "[6]", "result": 8, "unit": "nM"}, {"measurement": "tolerability of presurgical ceritinib", "setting": "[7]; 10-day presurgical course", "result": "well tolerated"}, {"measurement": "severity of toxicities at least possibly related to ceritinib", "setting": "[7]; CTCAE 4.0", "result": "minor (CTCAE 4.0 grades 1 and 2)"}, {"measurement": "disease control rate (DCR), intracranial", "setting": "[8]", "result": "High disease control rate"}, {"measurement": "Fraction unbound EN", "setting": "[9]; individual patients 1, 2, 3, 5, 11 (resection 2–4 h)", "result": "1.618% and 0.039% and 0.047% and 0.056%"}, {"measurement": "Fraction unbound EN", "setting": "[9]; [20]", "result": "0.006% and 0.153% and 0.030%"}, {"measurement": "Fraction unbound EN", "setting": "[9]; [21]", "result": "0.298% and 0.144%"}, {"measurement": "Fraction unbound EN", "setting": "[9]; [22]", "result": "0.006%–1.6% and 0.051%"}, {"measurement": "Fraction unbound NE", "setting": "[9]; individual patients 5, 11 (resection 2–4 h)", "result": "0.045% and 0.006%"}, {"measurement": "Fraction unbound NE", "setting": "[9]; [20]", "result": "0.006% and 0.163% and 0.030%"}, {"measurement": "Fraction unbound NE", "setting": "[9]; [21]", "result": "0.090% and 0.213%"}, {"measurement": "Fraction unbound NE", "setting": "[9]; [22]", "result": "0.045% and 0.006%–0.21%"}, {"measurement": "fraction unbound in the tumor relative to the median value", "setting": "[9]; patient 1, breast cancer brain metastasis", "result": "approximately 30 fold"}, {"measurement": "intracranial disease control rate", "setting": "[10]; ALKi-naïve patients (15/19)", "result": 78.9, "unit": "%"}, {"measurement": "intracranial disease control rate", "setting": "[10]; ALKi-pretreated patients (49/75)", "result": 65.3, "unit": "%"}]}]}
